Test results reported in ChEMBL document CHEMBL2412961, “CD4 mimics as HIV entry inhibitors: lead optimization studies of the aromatic substituents” (Bioorg Med Chem, 2013).
pIC50: −log10 of the molar value. Calls of active or inactive are those of the source. The rule behind the calls is not given here.

Assays:
[1] = test system: Human immunodeficiency virus 1; assay: Antiviral activity against Human immunodeficiency virus 1 R5 primary isolate YTA48P infected in CCR5-expressing human PM1 cells assessed as inhibition of virus-induced cytopathogenicity after 7 days by WST8 assay; assay type: functional, organism-based; details: PM1, 168 h
Procedure, shortened: (§1)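 PM1/CCR5 cells were infected with the HIV-1 R5 primary isolate YTA, or mock-infected for cytotoxicity, and incubated with compound at 37 °C for 7 days. Viability was read by WST-8 (Cell Counting Kit-8). IC50 is the concentration giving 50% protection from virus-induced cytopathogenicity. CC50 is the concentration giving 50% loss of viability in mock-infected cells. Assays were run in duplicate or triplicate.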

[2] = Cytotoxicity against CCR5-expressing human PM1 cells assessed as reduction of cell viability after 7 days by WST8 assay; assay type: cell-based; procedure, shortened: as §1
[3] = test system: PM1; assay: Induction of conformational change in human immunodeficiency virus 1 JR-FL R5 subtype B gp120 infected in human PM1 cells assessed as increase in binding affinity to monoclonal antibody 4C11 at 100 uM after 15 mins by FACS analysis; assay type: cell-based
Procedure, shortened: (§2)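 PM1 cells chronically infected with JR-FL (R5, subtype B) were pre-incubated with CD4 mimic for 15 min, with sCD4 at 0.5 µg/mL as reference. They were then incubated with CD4i mAb 4C11 at 4 °C for 15 min, washed with PBS and stained with FITC anti-human IgG. Flow cytometry read the 4C11 mean fluorescence intensity on gated PM1 cells, with anti-CD19 as control antibody. There were at least two independent experiments.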

[4] = test system: PM1; assay: Induction of conformational change in human immunodeficiency virus 1 JR-FL R5 subtype B gp120 infected in human PM1 cells assessed as increase in binding affinity to monoclonal antibody 4C11 at 25 to 100 uM after 15 mins by FACS analysis; assay type: cell-based; procedure, shortened: as §2

Structure (SMILES) | pIC50 [1] | CC50 at 168 h [2] [µM] | Activity [3] | Activity [4]
CC1(C)CC(NC(=O)C(=O)Nc2ccc(Cl)cc2)CC(C)(C)N1 | 6.21 | – | – | –
Cc1cc(NC(=O)C(=O)NC2CC3(CCCCC3)NC3(CCCCC3)C2)ccc1Cl (stereo not given) | 5.59 | 15 | Active | –
O=C(Nc1ccc(Cl)c(F)c1)C(=O)NC1CC2(CCCCC2)NC2(CCCCC2)C1 (stereo not given) | 6.64 | 11 | Active | Active
O=C(Nc1ccc(Cl)c(Cl)c1)C(=O)NC1CC2(CCCCC2)NC2(CCCCC2)C1 (stereo not given) | 6.21 | 11 | Active | –
Cc1ccc(NC(=O)C(=O)NC2CC(C)(C)NC(C)(C)C2)cc1 | 5.05 | – | – | –
Cc1ccc(NC(=O)C(=O)NC2CC3(CCCCC3)NC3(CCCCC3)C2)cc1F (stereo not given) | 6.27 | 91 | Active | –
Cc1ccc(NC(=O)C(=O)NC2CC(C)(C)NC(C)(C)C2)cc1Cl | 5.49 | 62 | Active | –
Cc1ccc(NC(=O)C(=O)NC2CC3(CCCCC3)NC3(CCCCC3)C2)cc1Br (stereo not given) | 5.49 | 11 | Active | –
CC1(C)CC(NC(=O)C(=O)Nc2ccc(Cl)c(Cl)c2)CC(C)(C)N1 | 5.39 | 36 | Active | –
O=C(Nc1ccc(Cl)cc1)C(=O)NC1CC2(CCCCC2)NC2(CCCCC2)C1 (stereo not given) | 6.37 | – | – | –
Cc1cc(NC(=O)C(=O)NC2CC(C)(C)NC(C)(C)C2)ccc1Cl | 5.48 | 38 | Active | –
Cc1ccc(NC(=O)C(=O)NC2CC3(CCCCC3)NC3(CCCCC3)C2)cc1Cl (stereo not given) | 5.21 | 11 | Active | –
Cc1ccc(NC(=O)C(=O)NC2CC(C)(C)NC(C)(C)C2)cc1Br | < 5.00 | 32 | Active | –
CC1(C)CC(NC(=O)C(=O)Nc2ccc(Cl)c(F)c2)CC(C)(C)N1 | 6.49 | 94 | Active | –
Cc1ccc(NC(=O)C(=O)NC2CC(C)(C)NC(C)(C)C2)cc1F | 5.55 | 110 | Active | –
